Measurements of several laboratories.
Protocols differ between the studies behind these lines.
MAL12: Alpha-glucosidase MAL12 (MAL12, Saccharomyces cerevisiae S288c, UniProt P53341)
FABP1: Fatty acid-binding protein, liver (FABP1, Homo sapiens, UniProt P07148)
SQLE: Squalene monooxygenase (SQLE, Homo sapiens, UniProt Q14534)

Structure (SMILES) | target | read-out | action | method | pH | notes | IC50
Cc1ccc(NC(=O)N2CCN(c3ccnc(Nc4ccc(Cl)cc4)n3)[C@H](C)C2)cc1 | MAL12 | enzyme activity | inhibitor | absorbance | pH 6.9 |  | 7.78 µM
COc1ccc(-c2nn(-c3ccccc3)cc2C2C(C(C)=O)=C(C)n3c(=O)c4ccccc4c(=O)n32)cc1 (stereo not drawn) | MAL12 | enzyme activity | inhibitor | absorbance |  |  | 13.7 µM
CCOc1ccc2c(c1)O/C(=C\c1cc(C)c(OC(C)(C)C(=O)O)c(C)c1)C2=O | FABP1 | cell-free assay | inhibitor | fluorescence | pH 7.4 |  | 8.6 µM
NS(=O)(=O)c1ccc(-n2nc(C(=O)NN=Cc3ccc(O)cc3)cc2-c2ccccc2)cc1 | Focal adhesion kinase 1 (PTK2, Homo sapiens, UniProt Q05397) | enzyme activity | inhibitor | ELISA |  |  | 17.1 µM
CNC(=O)[C@H](Cc1c[nH]c2ccccc12)NC(=O)[C@@H](CC(=O)NO)CC(C)C | Disintegrin and metalloproteinase domain-containing protein 10 (ADAM10, Homo sapiens, UniProt O14672) | enzyme activity | inhibitor |  |  |  | 0.776 µM
Nc1ccn(C[C@@H](CO)OCP(=O)(O)O)c(=O)n1 | Solute carrier family 22 member 6 (SLC22A6, Homo sapiens, UniProt Q4U2R8, F438Y) | transporter uptake | inhibitor | fluorescence |  |  | 1400 µM
O=C1C[C@@H](c2ccc(O)cc2)Oc2cc(O)cc(O)c21 | SQLE | enzyme activity | inhibitor | radiometric |  |  | 6.52 µM
O=C1COc2ccc(NS(=O)(=O)c3cccc(Cl)c3)cc2CN1C1CCCc2ccccc21 (stereo not drawn) | Replicase polyprotein 1ab, papain-like protease (rep, Severe acute respiratory syndrome coronavirus 2, UniProt P0DTD1) | enzyme activity | inhibitor | fluorescence |  |  | 6 µM
C[C@H]1CN(C(=O)Nc2ccc(C(F)(F)F)cc2)CCN1c1ccnc(Nc2ccc(Cl)cc2Cl)n1 | MAL12 | enzyme activity | inhibitor | absorbance | pH 6.9 |  | 12 µM
CCCOc1ccc2c(c1)O/C(=C\c1ccc(OC(C)C(=O)O)cc1)C2=O (stereo not drawn) | FABP1 | cell-free assay | inhibitor | fluorescence | pH 7.4 |  | 10.4 µM
CC(=O)C1=C(C)n2c(=O)c3ccccc3c(=O)n2C1c1cn(-c2ccccc2)nc1-c1ccc(O)cc1 (stereo not drawn) | MAL12 | enzyme activity | inhibitor | absorbance |  |  | 494 µM
CCN(CC)C(C)CN1c2ccccc2Sc2ccccc21 (stereo not drawn) | SQLE | enzyme activity | inhibitor | absorbance | pH 7.4 | with preincubation | 1.69 µM
CCCCOc1ccc2c(c1)O/C(=C\c1cc(C)c(OC(C)(C)C(=O)O)c(C)c1)C2=O | FABP1 | cell-free assay | inhibitor | fluorescence | pH 7.4 |  | 5.3 µM
C[C@H]1CN(C(=O)Nc2ccc(C(F)(F)F)cc2)CCN1c1ccnc(Nc2cccc(Cl)c2)n1 | MAL12 | enzyme activity | inhibitor | absorbance | pH 6.9 |  | 3.45 µM
O=c1cc(-c2ccc(O)cc2)oc2cc(O[C@@H]3O[C@H](CO)[C@@H](O)[C@H](O)[C@H]3O)cc(O)c12 | SQLE | enzyme activity | inhibitor | radiometric |  |  | 1.74 µM
CCCOc1ccc2c(c1)O/C(=C\c1ccc(OC(C)(C)C(=O)O)c(Cl)c1)C2=O | FABP1 | cell-free assay | inhibitor | fluorescence | pH 7.4 |  | 7.7 µM
COc1ccc(Cl)cc1C(=O)NCCc1ccc(S(=O)(=O)NC(=O)NC2CCCCC2)cc1 | Solute carrier family 22 member 6 (SLC22A6, Homo sapiens, UniProt Q4U2R8, F442A) | transporter uptake | inhibitor | fluorescence |  |  | 17.7 µM
CC1(C)CC(=O)C2=C(C1)n1c(=O)c3ccccc3c(=O)n1C2c1cn(-c2ccccc2)nc1-c1ccc(O)cc1 (stereo not drawn) | MAL12 | enzyme activity | inhibitor | absorbance |  |  | 108 µM
CCCOc1ccc2c(c1)O/C(=C\c1ccc(OC(C)(C)C(=O)O)c(F)c1)C2=O | FABP1 | cell-free assay | inhibitor | fluorescence | pH 7.4 |  | 9.2 µM
CN1CCC(CNc2ccc3ncc(-c4cccc(OC(F)(F)F)c4)n3n2)CC1 | Alpha-1A adrenergic receptor (ADRA1A, Homo sapiens, UniProt P35348) | calcium signal | antagonist |  |  |  | 4.81 µM
COc1cc(-c2oc3cc(O)cc(O)c3c(=O)c2O)ccc1O | SQLE | enzyme activity | inhibitor | radiometric |  |  | 11.5 µM
Cc1cc(/C=C2\Oc3cc(OCC(C)C)ccc3C2=O)cc(C)c1OC(C)(C)C(=O)O | FABP1 | cell-free assay | inhibitor | fluorescence | pH 7.4 |  | 4.8 µM
C[C@H]1CN(C(=O)Nc2ccc(C(F)(F)F)cc2)CCN1c1ccnc(Nc2ccccc2Cl)n1 | MAL12 | enzyme activity | inhibitor | absorbance | pH 6.9 |  | 4.21 µM
Cc1cc2c(cc1C)N[C@H](c1ccccc1)[C@@H](O)C(=O)N2 | Cyclin-dependent kinase 5 (CDK5, Homo sapiens, UniProt Q00535) | enzyme activity | inhibitor | ELISA |  |  | 0.663 µM
C[C@H]1CN(C(=O)Nc2ccc(C(F)(F)F)cc2)CCN1c1ccnc(Nc2ccc(O)cc2)n1 | MAL12 | enzyme activity | inhibitor | absorbance | pH 6.9 |  | 3.71 µM
CCCOc1ccc2c(c1)O/C(=C\c1cc(C)c(OC(C)(C)C(=O)O)c(C)c1)C2=O | FABP1 | cell-free assay | inhibitor | fluorescence | pH 7.4 |  | 4.8 µM
COc1ccc(NC(=O)N2CCN(c3ccnc(Nc4ccc(Cl)cc4)n3)[C@@H](C)C2)cc1 | MAL12 | enzyme activity | inhibitor | absorbance | pH 6.9 |  | 7.43 µM
CC(C)=CCC/C(C)=C/CC/C(C)=C/CC/C=C(\C)CC/C=C(\C)CCCNC1CC1 | SQLE | enzyme activity | inhibitor | radiometric |  |  | 2.68 µM
CC(=O)c1ccc2c(c1)N(CCCN1CCC(CCO)CC1)c1ccccc1S2 | SQLE | enzyme activity | inhibitor | absorbance | pH 7.4 | with preincubation | 1.44 µM
C[C@@H]1CN(C(=O)Nc2ccc(Cl)c(Cl)c2)CCN1c1ccnc(Nc2ccc(Cl)cc2)n1 | MAL12 | enzyme activity | inhibitor | absorbance | pH 6.9 |  | 4.53 µM
